Laboratory results: ChEMBL document CHEMBL1269007, “Synthesis and biological evaluation of Apogossypolone derivatives as pan-active inhibitors of antiapoptotic B-cell lymphoma/leukemia-2 (Bcl-2) family proteins” (J Med Chem, 2010)
Active and inactive are the calls of the source. No cut-off for these calls is given here.

Tests used:
Bcl-2-like protein 1 [1] = biological target: T1, Bcl-2-like protein 1 (Homo sapiens, UniProt Q07817); experiment: Binding affinity Bcl-xL at 200 uM by one-dimensional 1H nuclear magnetic resonance spectroscopy
T1 sequence (Q07817 whole entry): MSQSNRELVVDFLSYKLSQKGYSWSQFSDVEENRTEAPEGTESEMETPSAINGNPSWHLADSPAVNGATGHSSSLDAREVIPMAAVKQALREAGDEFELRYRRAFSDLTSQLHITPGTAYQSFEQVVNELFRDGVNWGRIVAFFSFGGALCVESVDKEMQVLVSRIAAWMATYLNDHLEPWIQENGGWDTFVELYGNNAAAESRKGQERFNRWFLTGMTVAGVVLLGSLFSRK

Bcl-2-like protein 1 [2] = biological target: T1, Bcl-2-like protein 1; experiment: Displacement of F-BakBH3 from Bcl-xL after 30 mins by fluorescence polarization assay
Summary of the method: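 GST-Bcl-XL ΔTM (100 nM) preincubated with varying compound concentrations in PBS pH 7.4 for 10 min at room temperature. FITC-labelled Bak BH3 peptide (2.5 μL of 100 nM stock) then added. Polarization read at 480/535 nm after 30 min at room temperature. Wild-type and mutant Bak BH3 peptides served as plate controls. IC50 from sigmoidal dose-response fit; mean of three independent experiments ± SE.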

Bcl-2-related protein A1 = biological target: T2, Bcl-2-related protein A1 (Homo sapiens, UniProt Q16548); experiment: Displacement of F-BakBH3 from Bfl-1 after 30 mins by fluorescence polarization assay
T2 sequence (Q16548 whole entry): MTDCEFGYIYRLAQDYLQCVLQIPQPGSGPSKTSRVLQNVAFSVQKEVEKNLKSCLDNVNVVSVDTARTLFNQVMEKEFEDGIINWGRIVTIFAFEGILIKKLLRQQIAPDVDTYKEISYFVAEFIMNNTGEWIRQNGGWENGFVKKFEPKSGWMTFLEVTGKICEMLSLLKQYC

[3] = Metabolic stability of the compound in rat plasma after 40 mins; format: ADME, cell-free; settings: read-out: Stability
[4] = Metabolic stability of the compound in rat microsomes after 40 mins; format: ADME, Microsome; settings: read-out: Stability
Mus musculus [5] = experiment: Reduction of spleen weight in ip dosed human Bcl2 expressing B6 transgenic BALB/c mouse administered as single dose after 24 hrs; format: functional, organism-based
Mus musculus [6] = experiment: Reduction of spleen weight in human Bcl2 expressing B6 transgenic BALB/c mouse at 60 umol/kg, ip administered as single dose after 24 hrs; format: functional; design: scale not given: the % may be the effect or the level left
Mus musculus [7] = experiment: Toxicity in human Bcl2 expressing B6 transgenic BALB/c mouse up to 120 umol/kg, ip administered as single dose after 24 hrs; format: organism-based; settings: in vivo
Summary of the method: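 B6 Bcl-2 transgenic Balb/c mice, age- and sex-matched, given one intraperitoneal dose (60 or 120 μmol/kg, also 30 μmol/kg) in ethanol:Cremophor EL:saline 10:10:80, 500 μL; survival and signs of toxicity observed over 24 h before sacrifice.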

[8] = biological target: Apoptosis regulator Bcl-2 (Homo sapiens, UniProt P10415); experiment: Displacement of FITC-Bim BH3 peptide from Bcl-2 after 10 mins by fluorescence polarization assay
Chain of Apoptosis regulator Bcl-2 (P10415 whole entry): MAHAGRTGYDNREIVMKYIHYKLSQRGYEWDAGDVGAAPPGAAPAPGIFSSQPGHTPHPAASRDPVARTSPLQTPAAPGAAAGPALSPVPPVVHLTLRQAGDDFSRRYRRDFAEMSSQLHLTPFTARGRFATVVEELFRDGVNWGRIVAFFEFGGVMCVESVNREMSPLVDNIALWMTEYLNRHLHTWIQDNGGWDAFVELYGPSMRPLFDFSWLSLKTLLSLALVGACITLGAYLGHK

[9] = biological target: Induced myeloid leukemia cell differentiation protein Mcl-1 (Homo sapiens, UniProt Q07820); experiment: Displacement of FITC-Bim BH3 peptide from Mcl-1 after 10 mins by fluorescence polarization assay
Chain of Induced myeloid leukemia cell differentiation protein Mcl-1 (Q07820 whole entry): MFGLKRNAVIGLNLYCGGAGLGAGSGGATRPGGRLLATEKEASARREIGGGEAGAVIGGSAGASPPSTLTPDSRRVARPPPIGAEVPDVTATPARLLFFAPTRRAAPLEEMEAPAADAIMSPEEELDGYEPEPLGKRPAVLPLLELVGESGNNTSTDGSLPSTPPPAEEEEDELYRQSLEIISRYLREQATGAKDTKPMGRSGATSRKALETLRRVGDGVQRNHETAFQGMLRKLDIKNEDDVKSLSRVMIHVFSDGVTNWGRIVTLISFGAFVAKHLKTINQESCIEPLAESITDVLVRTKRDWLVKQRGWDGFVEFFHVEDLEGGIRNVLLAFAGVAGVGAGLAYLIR

PC-3 = experiment: Cytotoxicity against human PC3 cells expressing high level of Bcl-xL after 72 hrs by ATP-LITE assay; format: functional, cell-based; settings: PC-3, 72 h
Summary of the method: (§1)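 Cells seeded in […] or RPMI1640 with 5 mM L-glutamine, 5% FBS, penicillin/streptomycin; H460 and H1299 at 2000, PC3 at 3000 cells/well. Compounds in 0.1% DMSO final added 24 h after seeding into fresh 5% serum medium; viability by ATP-LITE luminescence after 72 h, normalised to DMSO-treated cells.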

NCI-H460 = experiment: Cytotoxicity against human H460 cells expressing high level of Bcl-2 after 72 hrs by ATP-LITE assay; format: functional, cell-based; settings: NCI-H460, 72 h; summary of the method: as §1
[10] = Cytotoxicity against human H1299 cells expressing high level of Mcl-1 after 72 hrs by ATP-LITE assay; format: functional, cell-based; settings: NCI-H1299, 72 h; summary of the method: as §1
[11] = Cytotoxicity against human RS4:11 cells expressing high level of Bcl-2 and Bcl-xL after 72 hrs by annexin V-FITC and propidium iodide staining; format: functional, cell-based; settings: RS4-11, 72 h
[12] = Cytotoxicity against human BP3 cells expressing high level of Bfl-1 and Mcl-1 after 24 hrs by annexin V-FITC and propidium iodide staining; settings: BP3, 24 h
Mus musculus [13] = experiment: Toxicity in human Bcl2 expressing B6 transgenic BALB/c mouse assessed as mortality at 60 umol/kg, ip administered as single dose after 24 hrs; format: organism-based; settings: in vivo
Summary of the method: (§2)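 Age- and sex-matched B6 Bcl2 transgenic mice (human BCL-2/IgH minigene on Balb/c background, no aggressive lymphoma yet) given a single i.p. injection of compound in 500 μL ethanol:Cremophor EL:saline 10:10:80. Controls received vehicle. Animals sacrificed at 24 h with Avertin; spleen removed and weighed.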

Mus musculus [14] = experiment: Toxicity in human Bcl2 expressing B6 transgenic BALB/c mouse assessed as mortality at 30 umol/kg, ip administered as single dose after 24 hrs; format: organism-based; settings: in vivo; summary of the method: as §2
Mus musculus [15] = experiment: Reduction of spleen weight in human Bcl2 expressing B6 transgenic BALB/c mouse at 30 umol/kg, ip administered as single dose after 24 hrs; format: functional; design: scale not given: the % may be the effect or the level left
Mus musculus [16] = experiment: Toxicity in human PPC1 cells xenografted nude mouse assessed as mortality at 25 mg/kg, ip administered weekly 3 times; format: organism-based, PPC-1; design: dose 25 mg/kg, route intraperitoneal; settings: in vivo
Summary of the method: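 PPC-1 flank xenografts (5×10^6 cells s.c.) in female 6-week-old nude mice, size-matched at 200 mm³, 6 per group. Compound given i.p. three times in the first week in ethanol:Cremophor EL:saline 10:10:80 (500 μL); controls got saline. Survival and body weight monitored during week 1.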

[17] = Cytotoxicity against human RS4:11 cells expressing high level of Bcl-2 and Bcl-xL after 24 hrs by annexin V-FITC and propidium iodide staining; settings: RS4-11, 24 h

SMILES | Activity (Bcl-2-like protein 1 [1]) | Ki (Bcl-2-like protein 1 [2]) | Ki (Bcl-2-related protein A1) | remaining at 40 min [3] | remaining at 40 min [4] | Activity (Mus musculus [5]) | Ki [8] | Ki [9] | EC50 (PC-3) | EC50 (NCI-H460) | EC50 [10] | IC50 (Bcl-2-like protein 1 [2]) | IC50 (Bcl-2-related protein A1) | IC50 [8] | IC50 [9] | EC50 [12] | EC50 [17] | also measured
CC1=C(C2=C(C)C(=O)c3c(cc(O)c(O)c3CC(C)C)C2=O)C(=O)c2cc(O)c(O)c(CC(C)C)c2C1=O | Active | 370 nM | 930 nM | 98% | 69% | Dose-dependent effect | 170 nM | 310 nM | – | – | – | – | – | – | – | – | – | Activity (Mus musculus [6]): >30%; Activity (Mus musculus [7]): Non-toxic
CC1=C(C2=C(C)C(=O)c3c(cc(O)c(O)c3CCc3ccccc3)C2=O)C(=O)c2cc(O)c(O)c(CCc3ccccc3)c2C1=O | Active | 1200 nM | 6470 nM | 81% | 89% | Dose-dependent effect | 1730 nM | 870 nM | 1400 nM | 1040 nM | 850 nM | 1790 nM | 9720 nM | 2570 nM | 1290 nM | 8720 nM | – | EC50 [11]: 4750 nM
CC1=C(C2=C(C)C(=O)c3c(cc(O)c(O)c3Cc3ccc(Cl)cc3)C2=O)C(=O)c2cc(O)c(O)c(Cc3ccc(Cl)cc3)c2C1=O | Active | 110 nM | 470 nM | – | – | Dose-dependent effect | 230 nM | 270 nM | – | – | – | 150 nM | 700 nM | 340 nM | 400 nM | – | – | Activity (Mus musculus [13]): Toxic; Activity (Mus musculus [14]): Non-toxic; Activity (Mus musculus [15]): 76%
Cc1cc2c(C(C)C)c(O)c(O)c(C=O)c2c(O)c1-c1c(C)cc2c(C(C)C)c(O)c(O)c(C=O)c2c1O [GOSSYPOL] | – | – | – | – | – | – | – | – | – | – | – | – | – | – | – | – | – | Activity (Mus musculus [16]): Toxic
CC1=C(C2=C(C)C(=O)c3c(cc(O)c(O)c3CCc3ccc(OC(F)(F)F)cc3)C2=O)C(=O)c2cc(O)c(O)c(CCc3ccc(OC(F)(F)F)cc3)c2C1=O | Active | – | – | – | – | Dose-dependent effect | – | – | 8990 nM | 1440 nM | 2380 nM | – | – | – | – | 16100 nM | 7320 nM | –
CC1=C(C2=C(C)C(=O)c3c(cc(O)c(O)c3Cc3ccc(-c4ccccc4)cc3)C2=O)C(=O)c2cc(O)c(O)c(Cc3ccc(-c4ccccc4)cc3)c2C1=O | Active | – | – | – | – | Dose-dependent effect | – | – | 2970 nM | 980 nM | 10300 nM | – | – | – | – | 810 nM | 1740 nM | –
CC1=C(C2=C(C)C(=O)c3c(cc(O)c(O)c3CCCc3ccc(F)cc3)C2=O)C(=O)c2cc(O)c(O)c(CCCc3ccc(F)cc3)c2C1=O | Active | – | – | – | – | Dose-dependent effect | – | – | 2620 nM | 1480 nM | 1910 nM | – | – | – | – | 14600 nM | 11200 nM | –
CC1=C(C2=C(C)C(=O)c3c(cc(O)c(O)c3CCC3CCCCC3)C2=O)C(=O)c2cc(O)c(O)c(CCC3CCCCC3)c2C1=O | Active | 8400 nM | – | 74% | 98% | Dose-dependent effect | 4470 nM | 3930 nM | 2400 nM | 2200 nM | 1320 nM | 12700 nM | – | 6730 nM | 5900 nM | 15600 nM | 15700 nM | Activity (Mus musculus [7]): Non-toxic
CC1=C(C2=C(C)C(=O)c3c(cc(O)c(O)c3C(=O)Cc3ccccc3)C2=O)C(=O)c2cc(O)c(O)c(C(=O)Cc3ccccc3)c2C1=O | Active | 240 nM | 460 nM | – | – | Dose-dependent effect | 150 nM | 230 nM | 5440 nM | 7380 nM | > 30000 nM | 340 nM | 690 nM | 220 nM | 350 nM | 9580 nM | – | EC50 [11]: > 30000 nM
CCc1ccc(CCNC(=O)c2c(O)c(O)cc3c2C(=O)C(C)=C(C2=C(C)C(=O)c4c(cc(O)c(O)c4C(=O)NCCc4ccc(CC)cc4)C2=O)C3=O)cc1 | Active | 160 nM | 870 nM | – | – | Dose-dependent effect | 140 nM | 210 nM | – | – | – | 240 nM | 1250 nM | 210 nM | 320 nM | – | > 30000 nM | –
CC1=C(C2=C(C)C(=O)c3c(cc(O)c(O)c3CCC(C)(C)c3ccccc3)C2=O)C(=O)c2cc(O)c(O)c(CCC(C)(C)c3ccccc3)c2C1=O | Active | – | – | – | – | Dose-dependent effect | – | – | 2000 nM | 1620 nM | 2160 nM | – | – | – | – | 30000 nM | 15000 nM | –
CC1=C(C2=C(C)C(=O)c3c(cc(O)c(O)c3CCCc3ccccc3)C2=O)C(=O)c2cc(O)c(O)c(CCCc3ccccc3)c2C1=O | Active | 960 nM | 3530 nM | 87% | 88% | Dose-dependent effect | 1450 nM | 450 nM | 1300 nM | 920 nM | 1530 nM | 1440 nM | 5270 nM | 2170 nM | 670 nM | – | – | EC50 [11]: 3830 nM
CC1=C(C2=C(C)C(=O)c3c(cc(O)c(O)c3C(=O)NCC(C)c3ccccc3)C2=O)C(=O)c2cc(O)c(O)c(C(=O)NCC(C)c3ccccc3)c2C1=O (stereo not drawn) | Active | 210 nM | 470 nM | 91% | 71% | Dose-dependent effect | 150 nM | 310 nM | – | – | > 30000 nM | 320 nM | 710 nM | 230 nM | 470 nM | – | > 30000 nM | Activity (Mus musculus [13]): Toxic; Activity (Mus musculus [14]): Non-toxic
CC1=C(C2=C(C)C(=O)c3c(cc(O)c(O)c3C(=O)NCc3cccc(C)c3)C2=O)C(=O)c2cc(O)c(O)c(C(=O)NCc3cccc(C)c3)c2C1=O | Active | – | – | – | – | Dose-dependent effect | – | – | 5440 nM | 6160 nM | > 30000 nM | – | – | – | – | 21600 nM | > 30000 nM | –
CC1=C(C2=C(C)C(=O)c3c(cc(O)c(O)c3CC3CCCC3)C2=O)C(=O)c2cc(O)c(O)c(CC3CCCC3)c2C1=O | Active | 2000 nM | – | – | – | Dose-dependent effect | 1530 nM | 2070 nM | 5500 nM | 700 nM | 2320 nM | 2990 nM | – | 2270 nM | 3080 nM | 12800 nM | 9830 nM | –
